Calls of active or inactive are those of the source. The calls are words filed in the database; no cut-off is given here.
Assays:
[1] = Volume of distribution in SCID mouse at 1 mg/kg, iv; format: ADME, organism-based; set-up: dose 1 mg/kg, route intravenous; details: in vivo
Outline: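 Mouse IV PK: lateral tail vein dosing, 100 μL in 3% DMSO/30% Solutol/67% PBS; trunk blood from three mice per time point over 6 h. Plasma precipitated with acetonitrile, drug quantified by LCMS/MS against internal standard; noncompartmental analysis.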

[2] = Half life in Sprague-Dawley rat at 1 mg/kg, iv; format: ADME, organism-based; set-up: dose 1 mg/kg, route intravenous; details: in vivo
Outline: (§1)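 Rat PK. IV via the lateral tail vein, 1 mL/kg in 3% DMSO/30% Solutol/67% PBS, or oral gavage at 5 mL/kg in 40% HPβCD, after an overnight fast. Serial tail-vein blood was taken into heparin over 6 h. Plasma was acetonitrile-precipitated and analysed by LC-MS/MS. Parameters were noncompartmental, n = 3, mean ± SEM.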

[3] = Plasma clearance in Sprague-Dawley rat at 1 mg/kg, iv; format: ADME, organism-based; set-up: dose 1 mg/kg, route intravenous
Outline: (§2)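 IV PK: rats via lateral tail vein (1 mL/kg; 3% DMSO/30% Solutol/67% PBS), serial tail-vein blood over 6 h. Dogs and monkeys via saphenous vein (0.5 mL/kg in 40% HPβCD), femoral-vein blood over 24 h. Acetonitrile protein precipitation, LCMS/MS; noncompartmental parameters from individual animals, n = 3, mean ± SEM.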

[4] = Half life in cynomolgus monkey at 1 mg/kg, iv; format: ADME, organism-based, Macaca fascicularis; set-up: dose 1 mg/kg, route intravenous; details: in vivo
Outline: (§3)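 Dog and monkey PK. IV 0.5 mL/kg in 40% HPβCD via the saphenous vein. Oral dosing was 1 mL/kg by gavage in dogs and 2 mL/kg by nasogastric tube in monkeys, after an overnight fast. Serial femoral-vein blood was taken into heparin over 24 h. Plasma was acetonitrile-precipitated and analysed by LC-MS/MS. Parameters were noncompartmental, n = 3, mean ± SEM.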

[5] = Plasma clearance in cynomolgus monkey at 1 mg/kg, iv; format: ADME, organism-based, Macaca fascicularis; set-up: dose 1 mg/kg, route intravenous; outline: as §2
[6] = Half life in SCID mouse at 10 mg/kg, po; format: ADME, organism-based; set-up: dose 10 mg/kg, route oral; details: in vivo
Outline: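 Mouse PK. IV via the lateral tail vein in 3% DMSO/30% Solutol/67% PBS, or oral gavage in 100% PEG400, 100 μL dose volume, after an overnight fast. Trunk blood was taken from three mice per time point over 6 h. Plasma was acetonitrile-precipitated and analysed by LC-MS/MS. Parameters were derived noncompartmentally.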

[7] = Tmax in CD-1 mouse at 10 mg/kg, po; format: ADME, organism-based; set-up: dose 10 mg/kg, route oral; details: in vivo
Outline: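 Mouse oral PK: overnight fast, gavage of 100 μL in 100% PEG400; trunk blood from three mice per time point over 6 h; plasma acetonitrile-precipitated and analysed by LCMS/MS, noncompartmental parameters.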

[8] = Half life in Sprague-Dawley rat at 10 mg/kg, po; format: ADME, organism-based; set-up: dose 10 mg/kg, route oral; details: in vivo; outline: as §1
[9] = Cmax in Beagle dog at 10 mg/kg, po; format: ADME, organism-based, Canis lupus familiaris; set-up: dose 10 mg/kg, route oral; details: in vivo; outline: as §3
[10] = AUC in Beagle dog at 10 mg/kg, po; format: ADME, organism-based, Canis lupus familiaris; set-up: dose 10 mg/kg, route oral; details: plasma; outline: as §3
[11] = Tmax in cynomolgus monkey at 10 mg/kg, po; format: ADME, organism-based, Macaca fascicularis; set-up: dose 10 mg/kg, route oral; details: in vivo
Outline: (§4)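 PK: overnight-fasted animals. Rat oral gavage 5 mL/kg in 40% HPβCD, serial tail-vein blood over 6 h. Dog oral gavage 1 mL/kg, monkey nasogastric 2 mL/kg, femoral-vein blood over 24 h. Plasma protein-precipitated with acetonitrile, LCMS/MS with internal standard; noncompartmental analysis, individual animals n = 3, mean ± SEM.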

[12] = Oral bioavailability in cynomolgus monkey at 10 mg/kg; format: ADME, organism-based, Macaca fascicularis; details: in vivo; outline: as §4
Mus musculus [13] = assay: Inhibition of NPM-ALK phosphorylation in human KARPAS299 cells xenografted in SCID mouse tumor at 30 mg/kg, po qd after 12 hrs by immunoblotting; format: functional; details: KARPAS-299, 12 h
Outline: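 SCID mice bearing sc Karpas-299 xenografts received a single 30 mg/kg oral dose. Phospho- and total NPM-ALK in tumour samples were detected by immunoblotting, and relative NPM-ALK phosphorylation was calculated.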

KARPAS-299 = assay: Antitumor activity against human KARPAS299 cells expressing NPM-ALK xenografted in SCID mouse assessed as tumor regression administered as po bid for 12 days; format: functional, organism-based
Outline: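 Female SCID/beige mice, 6–8 weeks old, implanted sc in the left flank with exponentially growing Karpas-299 cells. At about 600 mm³ tumours, mice were randomized (8–10/group) and given PEG400 vehicle or compound orally b.i.d., 100 μL, for 12 days. Tumour volume (0.5236LW(L+W)/2) and body weight were recorded every 2–3 days; Mann–Whitney test. Plasma and tumour levels were measured by LC-MS/MS 2 h after the final dose, mean ± SEM.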

Mus musculus [14] = assay: Toxicity in SCID mouse xenografted with human KARPAS299 cells expressing NPM-ALK assessed as effect on body weight at 10 to 30 mg/kg, po bid; format: organism-based, KARPAS-299; set-up: dose 10-30 mg/kg, route oral; details: in vivo
Outline: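 Female SCID/beige mice (6–8 weeks), Karpas-299 cells implanted sc in left flank; at ~600 mm³ randomized (8–10/group), dosed orally in PEG400, 100 μL, b.i.d. for 12 days. Body weight every 2–3 days; plasma and tumor sampled 2 h after final dose, drug by LCMS/MS; Mann–Whitney rank sum statistics.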

SH-SY5Y = assay: Antitumor activity against human SH-SY5Y cells expressing ALK mutant R1275Q assessed as growth inhibition administered as po bid; format: functional, organism-based
Rattus norvegicus = assay: Ratio of AUC (0 to 12 h) at 10 mg/kg, po to AUC (0 to 12 h) at 100 mg/kg, po in rat; format: ADME, organism-based; details: in vivo
Outline: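 Oral dose-escalation PK study in rats at 10, 30, 55 and 100 mg/kg. […] The ratio compares the 10 mg/kg value with the 100 mg/kg value.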

[15] = Plasma concentration in SCID mouse xenografted with human KARPAS299 cells expressing NPM-ALK at 30 mg/kg, po after 6 hrs by LC-MS/MS analysis; format: ADME, organism-based, KARPAS-299; set-up: dose 30 mg/kg, route oral
Outline: (§5)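 Pharmacodynamic study: SCID mice bearing subcutaneous Karpas-299 xenografts given single 30 mg/kg oral dose; plasma drug levels measured by LCMS/MS, reported as mean ± SEM.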

[16] = Plasma concentration in SCID mouse xenografted with human KARPAS299 cells expressing NPM-ALK at 30 mg/kg, po after 24 hrs by LC-MS/MS analysis; format: ADME, organism-based, KARPAS-299; set-up: dose 30 mg/kg, route oral; outline: as §5
[17] = Drug level in SCID mouse tumor xenografted with human KARPAS299 cells expressing NPM-ALK at 30 mg/kg, po after 6 hrs by LC-MS/MS analysis; format: ADME, organism-based, Neoplasm, KARPAS-299; set-up: dose 30 mg/kg, route oral; details: read-out: Drug uptake
[18] = Drug level in SCID mouse tumor xenografted with human KARPAS299 cells expressing NPM-ALK at 30 mg/kg, po after 12 hrs by LC-MS/MS analysis; format: ADME, organism-based, Neoplasm, KARPAS-299; set-up: dose 30 mg/kg, route oral; details: read-out: Drug uptake
[19] = Drug level in SCID mouse tumor xenografted with human KARPAS299 cells expressing NPM-ALK at 30 mg/kg, po after 24 hrs by LC-MS/MS analysis; format: ADME, organism-based, Neoplasm, KARPAS-299; set-up: dose 30 mg/kg, route oral; details: read-out: Drug uptake
[20] = target: Protein-tyrosine kinase 6 (Homo sapiens, UniProt Q13882); assay: Inhibition of human BRK
[21] = target: Tyrosine-protein kinase Fes/Fps (Homo sapiens, UniProt P07332); assay: Inhibition of human Fes
Outline: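 Millipore KinaseProfiler activity assays on a 259-kinase panel; kinases inhibited by ≥90% at 1 μM then taken to full IC50 determination.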

[22] = target: Ribosomal protein S6 kinase alpha-1 (Homo sapiens, UniProt Q15418); details: 1 uM
Sequence of Ribosomal protein S6 kinase alpha-1 (Q15418 whole entry): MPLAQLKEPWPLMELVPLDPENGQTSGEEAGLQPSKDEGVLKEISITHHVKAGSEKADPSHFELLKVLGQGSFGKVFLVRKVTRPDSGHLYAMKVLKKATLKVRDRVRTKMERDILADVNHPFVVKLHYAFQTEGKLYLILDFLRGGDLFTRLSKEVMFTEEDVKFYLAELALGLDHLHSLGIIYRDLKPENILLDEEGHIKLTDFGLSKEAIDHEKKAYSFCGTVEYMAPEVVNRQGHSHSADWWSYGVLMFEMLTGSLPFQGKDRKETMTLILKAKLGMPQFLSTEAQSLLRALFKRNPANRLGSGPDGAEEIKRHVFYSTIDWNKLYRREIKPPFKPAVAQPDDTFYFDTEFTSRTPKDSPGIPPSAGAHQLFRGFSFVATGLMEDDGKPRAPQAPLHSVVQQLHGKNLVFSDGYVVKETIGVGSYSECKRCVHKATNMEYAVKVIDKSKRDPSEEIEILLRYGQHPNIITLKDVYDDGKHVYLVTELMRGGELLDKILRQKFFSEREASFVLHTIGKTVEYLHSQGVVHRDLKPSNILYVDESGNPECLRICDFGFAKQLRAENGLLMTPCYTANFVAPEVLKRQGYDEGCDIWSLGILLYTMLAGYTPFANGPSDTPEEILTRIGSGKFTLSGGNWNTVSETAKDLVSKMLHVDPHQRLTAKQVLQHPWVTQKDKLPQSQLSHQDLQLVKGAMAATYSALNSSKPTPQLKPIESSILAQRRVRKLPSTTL

Sequence of Protein-tyrosine kinase 6 (Q13882 whole entry): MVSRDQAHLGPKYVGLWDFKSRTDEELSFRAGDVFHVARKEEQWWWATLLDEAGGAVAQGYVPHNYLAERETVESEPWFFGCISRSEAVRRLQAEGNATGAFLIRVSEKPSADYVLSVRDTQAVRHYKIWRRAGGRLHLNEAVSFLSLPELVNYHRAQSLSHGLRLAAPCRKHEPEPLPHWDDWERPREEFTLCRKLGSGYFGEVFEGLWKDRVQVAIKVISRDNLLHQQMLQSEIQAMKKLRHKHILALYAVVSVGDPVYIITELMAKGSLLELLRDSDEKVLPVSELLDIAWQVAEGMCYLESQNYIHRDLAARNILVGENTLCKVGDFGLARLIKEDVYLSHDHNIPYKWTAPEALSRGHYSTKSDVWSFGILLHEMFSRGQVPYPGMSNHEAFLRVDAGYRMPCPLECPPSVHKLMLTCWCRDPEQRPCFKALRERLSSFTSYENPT
Sequence of Tyrosine-protein kinase Fes/Fps (P07332 whole entry): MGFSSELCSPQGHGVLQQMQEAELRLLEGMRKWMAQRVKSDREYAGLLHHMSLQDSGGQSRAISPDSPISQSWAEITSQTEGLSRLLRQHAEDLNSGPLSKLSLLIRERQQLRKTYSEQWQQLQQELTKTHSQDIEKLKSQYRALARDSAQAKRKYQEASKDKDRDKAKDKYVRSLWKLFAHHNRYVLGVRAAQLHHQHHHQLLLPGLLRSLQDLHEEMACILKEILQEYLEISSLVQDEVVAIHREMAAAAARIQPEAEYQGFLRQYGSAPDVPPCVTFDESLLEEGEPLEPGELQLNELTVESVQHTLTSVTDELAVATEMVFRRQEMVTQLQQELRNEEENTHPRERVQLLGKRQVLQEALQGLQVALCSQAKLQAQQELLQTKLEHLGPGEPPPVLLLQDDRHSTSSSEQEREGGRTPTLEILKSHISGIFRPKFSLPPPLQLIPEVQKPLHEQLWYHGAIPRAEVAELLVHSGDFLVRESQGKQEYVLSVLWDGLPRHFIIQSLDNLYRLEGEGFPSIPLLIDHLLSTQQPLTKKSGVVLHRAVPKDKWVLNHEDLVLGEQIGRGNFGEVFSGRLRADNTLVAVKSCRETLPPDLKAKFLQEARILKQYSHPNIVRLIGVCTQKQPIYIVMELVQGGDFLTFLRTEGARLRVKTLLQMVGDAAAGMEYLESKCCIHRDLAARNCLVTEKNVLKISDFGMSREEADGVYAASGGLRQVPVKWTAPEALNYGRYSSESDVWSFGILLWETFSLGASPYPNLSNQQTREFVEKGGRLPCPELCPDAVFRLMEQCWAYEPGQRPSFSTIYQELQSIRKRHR

**Q.** What does the source list for `COc1c(Nc2ncc(Cl)c(N[C@H]3[C@@H](C(N)=O)[C@@H]4C=C[C@H]3C4)n2)ccc2c1CC[C@@H](N1CCOCC1)CC2`?
**A.** Vd [1]: 0.8 L/kg; half-life [2]: 0.9 h; clearance [3]: 17 mL/min/kg; half-life [4]: 1.2 h; clearance [5]: 28 mL/min/kg; half-life [6]: 1.8 h; Tmax [7]: 0.25 h; half-life [8]: 6.2 h; Cmax [9]: 427 ng/mL; AUC [10]: 2130 ng·h/mL; Tmax [11]: 4.7 h; bioavailability [12]: 16%; inhibition in vivo at 30 mg/kg (Mus musculus [13]): > 90%; Activity (KARPAS-299): Dose-dependent effect; Activity (Mus musculus [14]): Non-toxic; growth inhibition (GI) (SH-SY5Y): Active; Ratio (Rattus norvegicus): 15; concentration at 6 h [15]: 3840 ng/mL; concentration at 24 h [16]: 12 ng/mL; concentration at 6 h [17]: 2870 ng/g; concentration at 12 h [18]: 1460 ng/g; concentration at 24 h [19]: 100 ng/g; IC50 [20]: 73 nM; IC50 [21]: 99 nM; inhibition [22]: > 90%
